Test system: MS2 coat protein
Assay: apparent Kd, MS2 coat protein; higher = weaker binding; RNA-MaP array; FMN 200 µM where present
Summary of the method: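 The apparent Kd is the median of filtered binding-curve fits, one per cluster, to green signal normalised to red-channel RNA signal and control-cluster median Fmax. The clusters were on Illumina sequencing chips, and stalled E. coli RNA polymerase had transcribed the designs on them. Titration used SNAP-549-labelled MS2 coat protein from 0.7 or 1.5 nM, doubling to 3 µM, without and then with constant ligand, in 100 mM Tris-HCl pH 7.5, 80 mM KCl, 4 mM MgCl2, BSA, DTT, yeast tRNA and Tween-20.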

[1] = designed as: OFF switch for flavin mononucleotide, no ligand
[2] = ligand present: flavin mononucleotide, designed as: OFF switch for flavin mononucleotide
[3] = designed as: ON switch for flavin mononucleotide, no ligand
[4] = ligand present: flavin mononucleotide, designed as: ON switch for flavin mononucleotide

Sequence	apparent Kd [1] [nM]	apparent Kd [2] [nM]	apparent Kd [3] [nM]	apparent Kd [4] [nM]
UUAAUAGUAGGAUAUACAUGAGGAUCACCCAUGUAGCAACUACAUUAAGGAACCUGAUGUAGAAGGACUCCCAG	13.3	15.2	–	–
CAGAAGUCAGGAUAUGCUGCUCGUCACUUGCGUGAUGAGUAGCAGAAGGGACAUGAGGAUCACCCAUGUAAAGU	55.6	121	–	–
GGUGUCAUCGAGAAGGCCUCAACAUGAGGAUCACCCAUGUUGUAAUAUGGGAGGAUAUCGAUGAUACAGCUACGUUUCGUAGCG	–	–	19.9	6.57
GUCGGAAACGACAAAAGUAUGGAUCCAGAAGGCAUGUACAUGAGGAUCACCCAUGUCUAAAGAUAUGAGGAUAUGGAUCCAUAC	–	–	6.71	5.18
GUAGCUAUCGGAGGAUAUUCAUGAUACAUGAGGAUCACCCAUGUUAAAAUGGGAGAAGGCCGAUAGCUACAAGAGCGAAAGCUC	–	–	41.1	8.01
UCAAUUCUGACAUCCUUAUUACAUGAGGAUCACCCAUGUUGUGAGGAUAUCCCAACCCACGGUCAGGAGAAGGCACAUAGAGGG	5.5	5.9	–	–
CUAUAGAUAUCAGGAUAUCUAUUUCCUACAUGAGGAUCACCCAUGUAGAGGAUCACCCAUGUAAAGGAGAAGGGAUAUCUAUAG	–	–	91.3	20.4
CUUCUGUGAGGAUAUGUUAGCUCCCAGAAUGUCGCUGGGAGACAGAAGGCACAUGAGGAUCACCCAUGUGGGCG	35.2	175	–	–
AUAAGCUCGUCAGGAUAUACAACAUUGUGUAAGCAGUGUGGUAUGAUCACAUGAGGAUCACCCAUGUAGAAGGGACGAGCUUAU	6.9	44.9	–	–
AAGAGGCGAGGAUAUACAUGAGGAUCACCCAUGUAAUCCGGAUAAGGAAGCAUGUCGUGUAGAAGGUGCCAUGA	20.7	19.2	–	–
AAAAAGACAGGAUAUACAUGAAAAAAAAAAAAAAAAAAAAAACAUGAGGAUCACCCAUGUAGAAGGGUCAAAAA	111	106	–	–
GAGUGACAUGAGGAUCACCCAUGUGAGGAUAUCGGACGGACCAAAUUAACAUCCGCCGCGAGAAGGCACAUCGG	78.7	24.5	–	–
AGUGUCAUCGAGAAGGCCUCAACAUGAGGAUCACCCAUGUUGUAAUAUGGGAGGAUAUCGAUGAUACAGCUACGUUUCGUAGCA	–	–	20.7	5.79
UGCGUGGUCACAGGAUAUGCAAGAUAAACUUUAGCAGAAGGGUGAUCAAUCAGCUCAAUACCACAUGAGGAUCACCCAUGUCUA	–	–	53.4	258
GUAGCAUACCGAGGAUAUUCAUCCGGAAACGGACAUGAGGAUCACCCAUGUGCAGAAAACUGCUGGGAGAAGGCGGAAUGCUAC	–	–	89.7	16.9
UGGUACUAGGGAGGAUAUGGGAAGAUACAUGAGGAUCACCCAUGUUUAAGAAUGCCGAGAGGAAACUAGAAGGCCCUAGUACCU	–	–	279	13.8
UGUGCUGAAGGAUAUGCGUAAUGGCCGUGAGGCCUAGAUCUACAUGAGGAUCACCCAUGUAGAAGGUCAGUACU	17.4	18.9	–	–
GCGCGCGCAGGAUAUACAUGAGGAUCACCCAUGUAGCGCGCGCGUAUUUGUGUGUGUUGUAGAAGGGUGUGUGU	20	18.2	–	–
CAAUUUAUGUCAGGAUAUACAAUACAAUGAUUAGUAGAAGGGAUUAAUACAUGAGGAUCACCCAUGUCAUGUGUCAUCGUAACC	22.3	17.4	–	–
AUCCGGGCCCAGAAGGUGCCAGCGAGAGCUGCACAUGAGGAUCACCCAUGUUGUCGGUGACGACGCAAGGAUAUGGGCCCGGAU	–	–	24.4	6.89
AUGUUGCGAGGAUAUAUUUAAUGGAUGAUAUUUAUUAGGGAACAUGAGGAUCACCCAUGUAGAAGGUGCAUAAC	63.7	87	–	–
UAGUGGCAAGGAUAUACAGAGGAGAGGAUUGCAAGAGGUGGACAUGAGGAUCACCCAUGUAGAAGGUGCAGAGA	239	281	–	–
UUUAUUUAGGCAGGAUAUACAUGUAUAUAUAUUUCUUUAUAUAUUAUUACAUGAGGAUCACCCAUGUAGAAGGGCCUUAUUAUA	69.3	88.9	–	–
ACAUGAUAUGUAGGAUAUCACAUUAAUUGAUUAAUAUAUCAAUAUAGAAUUUGAGAAGGACAUUUACAUGAGGAUCACCCAUGU	10.7	8.71	–	–

From the EternaBench riboswitch data
